This is an account of results in article PMC7725269 (ACS biomaterials science & engineering, 2019).

In assay [1] the test system is T47D cells. Nature of the assay: Annexin V apoptosis flow cytometry. It counts as cell-based. Conditions: 1 μM PA 1 or equivalent paclitaxel. On the technique in general: In flow cytometry, cells or beads pass a laser one at a time.
Assay [2] addresses human recombinant DR5 (Homo sapiens, UniProt O14763). Kind of assay: Surface plasmon resonance against immobilized DR5. It counts as binding. The conditions noted are these: SPR, immobilized DR5, running buffer pH 7.0. The method, boiled down: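 About 2000 RU of recombinant human DR5 was EDC/NHS-coupled to a dextran chip from 10 ug/mL in 15 mM Na acetate pH 5.6, then ethanolamine-capped. Running buffer was 10 mM phosphate, 150 mM NaCl, 3 mM EDTA, 0.01% Tween 20. Analytes were quantified by A280 and tested at 62 nM targeting PA. Association was 8 min and dissociation 10 min at 30 uL/min, with 25 mM HCl 30 s regeneration.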

Sequence of human recombinant DR5 (O14763 56-440): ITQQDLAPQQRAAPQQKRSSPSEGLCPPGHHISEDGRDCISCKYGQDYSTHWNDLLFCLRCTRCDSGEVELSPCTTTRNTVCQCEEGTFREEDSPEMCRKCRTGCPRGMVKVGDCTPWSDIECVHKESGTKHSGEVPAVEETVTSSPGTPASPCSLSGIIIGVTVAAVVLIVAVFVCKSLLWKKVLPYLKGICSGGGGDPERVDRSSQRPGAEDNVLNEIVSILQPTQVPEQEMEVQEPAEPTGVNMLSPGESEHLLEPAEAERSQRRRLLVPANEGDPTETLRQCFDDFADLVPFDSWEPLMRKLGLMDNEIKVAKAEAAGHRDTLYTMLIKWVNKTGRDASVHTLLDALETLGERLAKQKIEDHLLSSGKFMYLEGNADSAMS

`CC(=O)O[C@H]1C(=O)[C@@]2(C)[C@H]([C@H](OC(=O)c3ccccc3)[C@]3(O)C[C@H](OC(=O)[C@H](O)[C@@H](NC(=O)c4ccccc4)c4ccccc4)C(C)=C1C3(C)C)[C@]1(OC(C)=O)CO[C@@H]1C[C@@H]2O` [Paclitaxel, paclitaxel]: the “Annexin V binding / cell death (in words)” value in assay [1] is given as “statistically significant increase in annexin V binding”. Take PEG2000-E2A6K(C12) [PA 4]: the “Binding to DR5 (in words)” value in assay [2] was “did not show any binding”.
